# Screens as filed in PubChem BioAssay.
# In the library only some 2.1% were active in any assay of this set; here they are far more common.
# CCR6 antag: blocks CCL20-driven beta-arrestin recruitment at human CCR6; inhibition, % at 20 µM; AID 493098; hit rate 0.49% among 340,000; CHO-K1 CCR6 PathHunter beta-arrestin, luminescence, CCL20-stimulated;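 active means compounds whose inhibition of the agonist-driven luminescence signal at 20 µM reaches about 50%, limit read from the data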;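 further: cells stimulated with CCL20 at 14 nM final; plate controls were DMSO with CCL20 for no effect and DMSO without agonist for full effect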
# Target sequence (P51684 whole entry, looked up): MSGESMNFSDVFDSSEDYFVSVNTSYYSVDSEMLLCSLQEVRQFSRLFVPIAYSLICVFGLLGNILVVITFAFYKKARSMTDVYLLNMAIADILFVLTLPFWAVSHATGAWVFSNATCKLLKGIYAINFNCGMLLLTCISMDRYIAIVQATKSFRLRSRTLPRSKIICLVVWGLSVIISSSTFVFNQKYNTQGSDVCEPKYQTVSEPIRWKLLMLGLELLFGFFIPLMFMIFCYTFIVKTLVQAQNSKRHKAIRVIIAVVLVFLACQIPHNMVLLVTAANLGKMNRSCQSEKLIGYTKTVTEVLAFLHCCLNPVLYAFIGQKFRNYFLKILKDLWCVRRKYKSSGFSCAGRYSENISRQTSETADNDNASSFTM
# CXCR6 inh: inhibitors of human CXCR6 receptor; O00574; inhibition, % at 20 µM; AID 602244; hit rate 0.36% among 360,000; CHO-K1 PathHunter CXCR6 beta-arrestin, luminescence; in the data active means inhibition above about 34%, passing the limit was not always enough;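 further: antagonist mode with CXCL16 agonist at 10 nM final; 0% = 10 nM CXCL16 with DMSO and 100% = unstimulated wells without agonist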
# APJ antag: blocks the human apelin receptor APJ; CHO-K1 APJ beta-arrestin complementation, luminescence; inhibition, % at 20 µM; hit rate 0.32% among 330,000;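 active means inhibition above about 40% at 20 µM, limit read from the data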;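 further: cells challenged with 10 nM apelin-13 agonist together with compound; plate controls were apelin-13 plus DMSO wells for no effect and DMSO wells lacking apelin-13 for full effect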
# APJ ag: activates the human apelin receptor APJ. CHO-K1 APJ PathHunter beta-arrestin, luminescence; 0% DMSO wells, 100% apelin. hit rate 0.11% among 330,000. AID 2520. P35414. activation, % at 20 µM;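 active means activation more than six SD over the plate average, tested at 20 µM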;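 further: 0% = DMSO alone and 100% = apelin-13 at 10 nM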
#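 system = engineered CHO-K1 APJ arrestin reporter cells | input = 1000 cells per well | timing = overnight seeding, 90 min compound at 25 °C, 1 h detection | measured by = enzyme-fragment complementation luminescence | read-out = beta-arrestin recruitment to APJ as agonist activity, luminescent signal | control set = negative DMSO alone, positive Apelin-13 at 10 nM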
# EBI2 antag: blocks human EBI2 receptor beta-arrestin signaling; P32249; EBI2 beta-arrestin recruitment, luminescence, 7a,25-OHC stimulated; inhibition, % at 5 µM; hit rate 0.81% among 360,000; AID 651636; in the data active means inhibition above about 38%;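 further: enzyme fragment complementation signal reports receptor beta-arrestin coupling in cells; 0% = agonist plus DMSO wells and 100% = wells without agonist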
# HTR2A ag: activates the mouse 5-HT2A serotonin receptor | P35363 | CHO-K1 mHTR2A beta-arrestin complementation, luminescence; percent of 30 µM serotonin response | activation, % at 7.6 µM | hit rate 0.66% among 360,000 | AID 624169;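 active means activation above a run cutoff, the mean activation of all tested compounds plus 3 SD, cut at about 14% in these data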;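 further: 0% = plate median of compound wells and 100% = 30 µM serotonin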
# MOR ag counter: activates human mu opioid receptor in HTR2A counterscreen; shares compounds with HTR2A ag; U2OS OPRM1 beta-arrestin PathHunter, luminescence; DMSO 0%, DAMGO 9.3 µM 100%; activation, % at 9.3 µM; hit rate 5.3% among 2,300;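 active means mean activation above the mean of DMSO-only wells plus 3 SD, cut at about 0.5% in these data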
# m5-HT2A ag conf: confirmation of mouse HTR2A serotonin receptor agonists; shares compounds with HTR2A ag; hit rate 19% among 2,300; CHO-K1 PathHunter beta-arrestin recruitment, luminescence; DMSO 0%, 30 µM serotonin 100%; activation, % at 7.6 µM;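 active means mean activation across triplicates above the hit threshold derived in the original primary screen, cut at about 15% in these data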
# * hit, by the source's call; / = not tested or not shown; ! = a repeat was not active.
SMILES,CCR6 antag,CXCR6 inh,APJ antag,APJ ag,EBI2 antag,HTR2A ag,MOR ag counter,m5-HT2A ag conf
COc1cccc(C2=NOC(C(=O)NC3CCCCC3)C2)c1 (configuration not stated),-12,8,16,-1,-8,0,/,/
Cc1cc(C)n(CCc2nc(-c3cccs3)cs2)n1,20,-6,7,-1,11,2,/,/
CCCC(=O)N1CCCC1(C)C(=O)NCCc1ccccn1 (configuration not stated),/,-2,/,/,-1,22*,0,3
COc1ccccc1CNC(=O)COC(=O)Cc1ccc(Br)cc1,-3,4,6,-6,-4,16*,-1,-2
C=CCNC(=O)/C(=C\C=C\c1ccccc1)NC(=O)c1ccccc1Cl,9,-1,-5,1,-2,2,/,/
CCn1c(N2CCN(S(=O)(=O)c3ccc(OC)cc3)CC2)nc2ccccc21,6,5,7,0,-6,17*,0,44*
CCN(CC)S(=O)(=O)c1ccc2c(c1)c(=O)c(C(=O)NCCCN(C)c1ccccc1)cn2C,20,18,1,-1,13,1,/,/
CN(C)C(=O)c1snnc1-c1ccccc1,2,5,-28,-2,0,18*,0,-2
COc1ccc(S(=O)(=O)N2CCOC2CNC(=O)C(=O)NCCc2ccccc2)cc1C (configuration not stated),0,-4,7,0,-6,16*,-1,-5
COc1ccc(-c2cc(C(=O)N3CCN(C(=O)c4ccccc4F)CC3)[nH]n2)cc1,-3,1,11,-8,32,2,/,/
COc1ccccc1/C=C/C(=O)NCC(=O)n1nc(C)cc1C,2,-2,11,-4,-10,19*,-1,-1
O=C(NCc1ccncc1)c1ccc(OCc2ccccc2)cc1,-4,-4,/,/,8,-6,/,/
CC(C)(C)Nc1nc2ccc([N+](=O)[O-])cc2o1,2,10,-20,1,14,15*,-1,-6
O=C(NC(=S)Nc1ccc(S(=O)(=O)N2CCCCC2)cc1)c1ccccc1,42,18,17,-1,36,2,/,/
CC(C)CNC(=O)C1(C)CCCCCN1C(=O)c1csnn1 (configuration not stated),/,0,/,/,3,2,/,/
CCC(=O)Nc1nc2c(s1)COc1ccccc1-2,-2,2,13,-4,0,18*,0,-1
N#C/C=C(/N)N1CCN(c2ccc(Cl)c(Cl)c2)CC1,31,-2,4,-3,-4,35*,-1,19*
CCC1(C)CC(CC(=O)O)(c2ccccc2OC)CCO1 (configuration not stated),-18,-10,12,1,-24,15*,0,1
COc1ccccc1NC(=O)c1ccc(-c2ccc(Br)cc2)o1,12,-3,3,-2,8,31*,0,-3
COc1ccccc1CNC(=O)COC(=O)c1ccc2c(=O)n3c(nc2c1)CCCCC3,7,-3,13,-1,-3,18*,-1,0
COC(=O)c1cc2n3ccccc3c(C)c(-c3ccccc3)c-2c1C(=O)OC,29,0,8,-2,3,18*,0,1
COC(=O)c1cc(NC(=O)c2c(F)c(F)c(F)c(F)c2F)cc(C(=O)OC)c1,-24,-13,-12,-3,-8,18*,0,6
OC(COCC1COc2ccccc2O1)CN1CCN(c2ccccc2F)CC1 (configuration not stated),17,-5,12,-7,-7,15*,0,36*
C/C(=C\C(=O)c1ncc(C(F)(F)F)cc1Cl)N(C)C,-4,-7,-11,-1,-5,21*,-1,-6
FC(F)(F)c1ccccc1NC(=S)NC1CCN(Cc2ccccc2)CC1,15,-2,7,-2,-2,17*,-1,-5
SMILES,CCR6 antag,CXCR6 inh,APJ antag,APJ ag,EBI2 antag,HTR2A ag,MOR ag counter,m5-HT2A ag conf
Fc1ccccc1CN1CCN(c2ncccn2)CC1,-2,1,-9,1,-1,26*,0,121*
CCOc1cccc(CN2CCCC(C(=O)c3cc(Cl)ccc3OC)C2)c1O (configuration not stated),12,0,3,-4,11,23*,0,6
CC(=O)Nc1cc2nc(C)n(Cc3ccccc3)c2nc1C,9,2,14,-2,-7,6,/,/
CCOc1ccccc1NC(=O)COc1coc(CN2CCCc3ccccc32)cc1=O,15,-6,-21,12,1,-10,/,/
COc1ccc2cc3cc(C(=O)NCCN4CCN(c5ccccc5F)CC4)oc3nc2c1,12,0,-12,-4,4,-3,/,/
CCN(CC)C(=O)Oc1cc(COC)nc(-c2ccccc2)n1,5,-4,5,0,-14,-1,/,/
NC(=O)C1CCN(C(=O)c2cc(S(=O)(=O)N3CCOCC3)c(Cl)cc2Cl)CC1,0,-1,17,0,-2,5,/,/
CC(Sc1ccc(Cl)cc1)C(=O)NCc1ccc2c(c1)OCO2 (configuration not stated),16,-11,5,1,-3,22*,-1,2
N#CCN1C(=S)N=C(Nc2cccc(Cl)c2)C12CCCCC2,6,-11,7,-5,-5,2,/,/
c1ccc(Nc2ccccn2)cc1,-1,-4,-8,-1,-9,-2,/,/
COc1ccccc1NC(=O)COc1ccc(/C=N/NC(=O)CSCc2cc(C)cc(C)c2)cc1,7,-6,11,-4,10,1,/,/
CN1CCN(c2nnc(-c3cccs3)c3ccccc23)CC1,0,-7,26,-5,-11,-8,/,/
COc1cccc(N2CCN(C(=O)c3cc4c(OC)c(OC)c(OC)cc4[nH]3)CC2)c1,7,3,15,-4,-2,-9,/,/
CC(C)NC(=O)c1ccc2c(c1)N(CC(=O)NC1CCCCC1)C(=O)C(C)(C)O2,-7,3,6,-2,-1,5,/,/
CN(Cc1nc(-c2cnccn2)no1)CC(O)c1ccccc1 (configuration not stated),2,-6,-10,-1,3,5,/,/
O=C(C1CCN(CCCc2ccccc2)CC1)N1CCCCC1,-3,-3,18,-2,-6,20*,-1,45*
